Experimental data reported in ChEMBL document CHEMBL1833887, “Synthesis and evaluation of 7-substituted 4-aminoquinoline analogues for antimalarial activity” (J Med Chem, 2011).
Converted amounts (≈) assume the structure as drawn.

Tests used:
[1] = Solubility of the compound at pH 7.4 after 18 hrs by UV spectroscopic analysis; type: physicochemical; conditions: buffer
Summary of the method: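 Kinetic solubility. A 10 mM stock is diluted 1:100 into PBS pH 7.4 and incubated 18 h at room temperature, then filtered; the filtrate is mixed 1:1 with 1-propanol. UV spectrum (250–500 nm) compared by AUC with a 1-propanol/PBS reference. Single experiment in triplicate.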

[2] = Permeability of the compound at pH 7.4 after 30 mins by PAMPA; type: ADME; conditions: read-out: permeability
Summary of the method: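 PAMPA at pH 7.4. A 10 mM DMSO stock is diluted into system solution buffer; its UV spectrum serves as reference. Membrane painted with GIT lipid, acceptor chamber holds acceptor solution buffer. Sandwich stirred for 30 min, aqueous boundary layer set to 40. Donor and acceptor UV spectra read at 250–500 nm. Permeability coefficient from the AUCs of reference, donor and acceptor. Single experiment in triplicate.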

[3] = Dissociation constant, pKa of the compound; type: physicochemical
Plasmodium falciparum [4] = experiment: Antimalarial activity against chloroquine-sensitive Plasmodium falciparum 3D7 infected in human erythrocytes assessed as reduction in parasitemia after 72 hrs by spectrophotometry; type: functional, organism-based; conditions: 3D7, 72 h
Plasmodium falciparum [5] = experiment: Antimalarial activity against chloroquine-resistant Plasmodium falciparum K1 infected in human erythrocytes assessed as reduction in parasitemia after 72 hrs by spectrophotometry; type: functional, organism-based; conditions: K1, 72 h
Plasmodium falciparum [6] = experiment: Ratio of EC50 for chloroquine-resistant Plasmodium falciparum K1 infected in human erythrocytes to EC50 for chloroquine-sensitive Plasmodium falciparum 3D7 infected in human erythrocytes; type: functional
HepG2 = experiment: Cytotoxicity against human HepG2 cells assessed as intracellular ATP level after 72 hrs by Celltiter-Glo luminescent assay; type: cell-based; conditions: HepG2, 72 h
[7] = Ratio of EC50 for human HepG2 cells to EC50 for Plasmodium falciparum 3D7 infected in human erythrocytes
[8] = Ratio of EC50 for human HepG2 cells to EC50 for Plasmodium falciparum K1 infected in human erythrocytes

Row | SMILES | solubility at 18 h [1] [µM] | Papp at 0.5 h [2] [×10⁻⁶ cm/s] | pKa [3] | EC50 (Plasmodium falciparum [4]) [µM] | EC50 (Plasmodium falciparum [5]) [µM] | Ratio EC50 (Plasmodium falciparum [6]) | EC50 (HepG2) [µM] | Ratio EC50 [7] | Ratio EC50 [8]
1 | COc1ccc(F)cc1CNCCCNc1ccnc2cc(C3CCCCC3)ccc12 | 4.2 (≈ 1.77 µg/mL) | 23 | 9.47 | 0.09 | 1.6 | 17.7 | 2.29 | 25.4 | 1.4
2 | Clc1ccc(Oc2ccc3c(NCCCNCc4ccco4)ccnc3c2)cc1 | 14.5 (≈ 5.91 µg/mL) | 317 | 9.28 | 0.04 | 0.793 | 19.8 | 7.8 | 194 | 10
3 | Clc1ccc(Oc2ccc3c(NCCCNCc4ccc5c(c4)OCO5)ccnc3c2)cc1 | 14.5 (≈ 6.7 µg/mL) | 317 | 9.28 | 0.038 | 0.32 | 8.4 | 7.2 | 189 | 22
4 | CC(C)(C)c1ccc(Oc2ccc3c(NCCCNCc4ccc5c(c4)OCO5)ccnc3c2)cc1 | 14.5 (≈ 7.01 µg/mL) | 317 | 9.28 | 0.137 | 2.45 | 17.9 | 0.9 | 7 | 0.4
5 | c1cc(NCCCNCc2ccc3c(c2)OCO3)c2ccc(CC3CCCCC3)cc2n1 | 4.2 (≈ 1.81 µg/mL) | 23 | 9.47 | 0.041 | 0.701 | 17.3 | 6.29 | 155.2 | 9
6 | CCC(CC)c1ccc2c(NCCCNCc3ccco3)ccnc2c1 | 4.2 (≈ 1.48 µg/mL) | 23 | 9.47 | 0.086 | 4.3 | 50.1 | 6.76 | 78.7 | 1.6
7 | CC(C)Cc1ccc2c(NCCCNCc3ccc4c(c3)OCO4)ccnc2c1 | 4.2 (≈ 1.64 µg/mL) | 23 | 9.47 | 0.066 | 1.81 | 27.7 | 2.38 | 36.3 | 1.3
8 | COc1ccc(F)cc1CNCCCNc1ccnc2cc(Oc3ccc(C(C)(C)C)cc3)ccc12 | 14.5 (≈ 7.07 µg/mL) | 317 | 9.28 | 0.106 | 2.78 | 26.2 | 7.2 | 68 | 3
9 | COc1cccc(CNCCCNc2ccnc3cc(-c4cccc5ccccc45)ccc23)c1O | 32 (≈ 14.8 µg/mL) | 237 | 9.47 | 0.033 | 1.12 | 33.9 | 2.52 | 76.3 | 2.3
10 | COc1ccc(F)cc1CNCCCNc1ccnc2cc(-c3ccccc3)ccc12 | 32 (≈ 13.3 µg/mL) | 237 | 9.47 | 0.011 | 0.045 | 4.2 | 2.96 | 276.4 | 66.3
11 | COc1cccc(CNCCCNc2ccnc3cc(Oc4cccc(N(C)C)c4)ccc23)c1O | 14.5 (≈ 6.85 µg/mL) | 317 | 9.28 | 0.01 | 2.04 | 215.1 | 7.3 | 765 | 4
12 | COc1ccc(F)cc1CNCCCNc1ccnc2cc(-c3cccc4ccccc34)ccc12 | 32 (≈ 14.9 µg/mL) | 237 | 9.47 | 1.15 | 1.03 | 0.9 | 16 | 13.9 | 15.5
13 | COc1ccc(Oc2ccc3c(NCCCNCc4ccco4)ccnc3c2)cc1 | 14.5 (≈ 5.85 µg/mL) | 317 | 9.28 | 0.004 | 0.02 | 5.6 | 5.3 | 1479 | 265
14 | COc1cccc(Oc2ccc3c(NCCCNCc4ccc5c(c4)OCO5)ccnc3c2)c1 | 14.5 (≈ 6.63 µg/mL) | 317 | 9.28 | 0.012 | 0.6 | 50 | 14.1 | 1178 | 24
